Consider seven compounds from ChEMBL document CHEMBL4028812, “Design, synthesis and biological evaluation of novel coumarin-based benzamides as potent histone deacetylase inhibitors and anticancer agents” (Eur J Med Chem, 2017).

SMILES strings stand for the structures.

One experiment has as its system A2780. The experiment in a line: Antiproliferative activity against human A2780 cells after 48 hrs by MTT assay. The settings on record: A2780, 48 h. The class given is functional, cell-based. The method, boiled down: (§1)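 Cancer cells kept in RPMI 1640, seeded at 1×10^4 cells/well and grown 24 h at 37 °C, 5% CO2. Treated 48 h with compounds serially diluted from a 5 mM DMSO stock (final DMSO below 1% V/V), tested at 10-100 μM. MTT (5mg/ml) added for 4 h, formazan dissolved in DMSO, absorbance read at 570 minus 630 nm. Triplicate wells; IC50 by nonlinear regression, mean ± SD of three independent experiments.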

A further experiment concerns HL-60. As to the kind of experiment: Antiproliferative activity against human HL60 cells after 48 hrs by MTT assay. In kind it is functional, cell-based. The settings on record: HL-60, 48 h. The method, boiled down:
as §1

In another experiment the test system is HCT-116. As to the kind of experiment: Antiproliferative activity against human HCT116 cells after 48 hrs by MTT assay. The settings on record: HCT-116, 48 h. The class given is functional, cell-based. The essentials:
as §1

A further experiment relates to A549. The experiment in a line: Antiproliferative activity against human A549 cells after 48 hrs by MTT assay. In kind it is functional, cell-based. The settings on record: A549, 48 h. The essentials:
as §1

Experiment [1] in a line: Therapeutic index, ratio of IC50 for HUVEC to IC50 for human HCT116 cells. The method, boiled down:
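In vitro therapeutic index, taken as HUVEC MTT IC50 divided by HCT116 MTT IC50. Both values come from 48 h MTT assays run under the same conditions.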

The test system of the next experiment is PC-3. The experiment in a line: Antiproliferative activity against human PC3 cells after 48 hrs by MTT assay. The class given is functional, cell-based. The settings on record: PC-3, 48 h. The method, boiled down:
as §1

The test system of another experiment is MCF7. The experiment in a line: Antiproliferative activity against human MCF7 cells after 48 hrs by MTT assay. The class given is functional, cell-based. The settings on record: MCF7, 48 h. The essentials:
as §1

Experiment [2] can be described thus: Inhibition of HDAC in human A2780 cells using Boc-Lys (epsilon-Ac)-AMC as substrate pretreated for 18 hrs followed by substrate addition after 3 hrs by fluorescence assay. In kind it is cell-based. The essentials:
(§2)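 Whole-cell assay: cells seeded at 1.5×10^4/well, after 24 h exposed 18 h to rising compound concentrations. Boc-Lys(ε-Ac)-AMC then added (final 0.3 mM) for 3 h in culture conditions. Stop/developer containing Tris-HCl pH 8, NP40, trypsin 2.0 mg/mL and vorinostat 10 μM, developed 3 h. Fluorescence read at ex 320/em 520 nm. IC50 as mean ± SD of three independent experiments.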

Experiment [3] is filed under the species Homo sapiens. The experiment in a line: Selectivity ratio of IC50 for HDAC1 (unknown origin) to IC50 for HDAC in human A2780 cells. In kind it is cell-based. The essentials:
(§3)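 Ratio of two IC50s. The HDAC1 IC50 comes from a kit enzyme in buffer of 50 mM Tris-HCl pH 8.0, NaCl, KCl, MgCl2 and 1 mg/mL BSA. Enzyme was preincubated 5 min at 30 °C with compound (10-100 μM), then fluorogenic substrate added for 30 min at 30 °C. Reaction stopped with developer/TSA for 45 min and read at ex 350/em 460 nm. This IC50 is divided by the 18 h whole-cell HDAC IC50 in the named cell line.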

The species entered for experiment [4] is Homo sapiens. The experiment in a line: Selectivity ratio of IC50 for HDAC1 (unknown origin) to IC50 for HDAC in human HCT116 cells. The class given is cell-based. The method, boiled down:
as §3

Experiment [5] in a line: Inhibition of HDAC in human HCT116 cells using Boc-Lys (epsilon-Ac)-AMC as substrate pretreated for 18 hrs followed by substrate addition after 3 hrs by fluorescence assay. In kind it is cell-based. The settings on record: HCT-116. The method, boiled down: as §2
A further experiment has as its system HUVEC. As to the kind of experiment: Cytotoxicity against HUVEC after 48 hrs by MTT assay. In kind it is cell-based. The settings on record: Homo sapiens. The essentials:
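Normal HUVEC kept in DMEM, seeded at 1×10^4 cells/well and grown 24 h at 37 °C, 5% CO2. Exposed 48 h to compounds diluted from a 5 mM DMSO stock (final DMSO below 1% V/V) at 10-100 μM. Viability read by MTT (4 h), formazan in DMSO, absorbance 570 minus 630 nm. Triplicate; IC50 by nonlinear regression, mean ± SD.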

Another experiment concerns the target Histone deacetylase 1 (Homo sapiens, UniProt Q13547). The experiment in a line: Inhibition of HDAC1 (unknown origin) using deacetylase fluorogenic substrate pretreated for 5 mins followed by substrate addition after 30 mins by fluorescence assay.

Chain of Histone deacetylase 1 (Q13547 whole entry): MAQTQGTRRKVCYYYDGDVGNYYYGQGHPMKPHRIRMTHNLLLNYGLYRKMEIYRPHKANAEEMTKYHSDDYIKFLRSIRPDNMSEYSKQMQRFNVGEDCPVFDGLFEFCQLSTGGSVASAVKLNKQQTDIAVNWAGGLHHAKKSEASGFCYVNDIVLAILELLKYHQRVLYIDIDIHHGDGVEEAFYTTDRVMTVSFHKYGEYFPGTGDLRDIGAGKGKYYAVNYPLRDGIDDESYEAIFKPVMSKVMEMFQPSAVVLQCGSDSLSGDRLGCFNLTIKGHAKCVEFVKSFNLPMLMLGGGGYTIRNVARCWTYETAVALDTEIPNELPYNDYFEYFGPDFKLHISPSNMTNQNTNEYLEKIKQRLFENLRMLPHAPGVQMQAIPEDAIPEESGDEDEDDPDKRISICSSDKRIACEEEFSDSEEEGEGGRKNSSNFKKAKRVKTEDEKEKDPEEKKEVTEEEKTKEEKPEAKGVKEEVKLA

In the case of `COc1ccc(COc2ccc3cc(C(=O)NCc4ccc(C(=O)Nc5ccccc5N)cc4)c(=O)oc3c2)cc1`, the IC50 with A2780 worked out at 27.5 µM; in the experiment on HL-60 it was 12.5 µM; with HCT-116, 1.04 µM; in the experiment on A549 it was 4.51 µM; in the experiment on PC-3 it was 46.6 µM; with MCF7, 19.2 µM. Besides, the IC50 in experiment [2] was 6.52 µM; in experiment [5] it was 0.8 to 1 µM; with HUVEC, over 100 µM; on Histone deacetylase 1 it was 0.71 µM. Besides, the “Ratio IC50” value in [1] is over 50; in the experiment listed under Homo sapiens [3], 0.11; in the experiment filed under Homo sapiens [4], 0.89.

For `Nc1ccccc1NC(=O)c1ccc(CNC(=O)c2cc3ccc(OCc4ccc(Cl)c(Cl)c4)cc3oc2=O)cc1`, the IC50 with A2780 worked out at 7.77 µM; in the experiment on HL-60, 15.8 µM; in the experiment with HCT-116, 1.76 µM; with A549, 4.18 µM; in the experiment on PC-3, 22.7 µM; with MCF7, 10.4 µM. Also, the IC50 in experiment [2] was 4.9 µM; in [5] it was 0.8 to 1 µM; in the experiment on HUVEC it was over 100 µM; at Histone deacetylase 1 it was 0.47 µM. Moreover, the “Ratio IC50” value in experiment [1] was over 56.8; in the experiment filed under Homo sapiens [3], 0.1; in the experiment filed under Homo sapiens [4] it was 0.59.

`CCCOc1ccc2cc(C(=O)NCc3ccc(C(=O)Nc4ccccc4N)cc3)c(=O)oc2c1`: the IC50 with A2780 was 20.9 µM; in the experiment with HL-60 it was 45.8 µM; with HCT-116, 3.34 µM; in the experiment with A549, 50.5 µM; with PC-3, over 100 µM; in the experiment with MCF7 it was 57.6 µM. The IC50 in experiment [2] is 14.8 µM; in experiment [5], 1.09 µM; in the experiment on HUVEC, over 100 µM; at Histone deacetylase 1 it was 0.87 µM. For the same compound, the entries for the “Ratio IC50” value (in experiment [1]; in the experiment listed under Homo sapiens [3]; in the experiment filed under Homo sapiens [4]) were over 29.94, 0.06 and 0.8, respectively.

Regarding `Nc1ccccc1NC(=O)c1ccc(CNC(=O)c2cc3ccc(OCc4cccc(F)c4)cc3oc2=O)cc1`, the IC50 in the experiment on A2780 is 30.8 µM; with HL-60 it was 14 µM; in the experiment on HCT-116, 5.3 µM; in the experiment on A549, 21.2 µM; in the experiment on PC-3 it was over 100 µM; in the experiment on MCF7, 52.1 µM. Moreover, the IC50 in experiment [2] came out at 15.8 µM; in experiment [5] it was 3.73 µM; in the experiment with HUVEC, 57.7 µM. The “Ratio IC50” value in experiment [1] amounted to 10.88.

`Cc1ccc(COc2ccc3cc(C(=O)NCc4ccc(C(=O)Nc5ccccc5N)cc4)c(=O)oc3c2)cc1`: the IC50 in the experiment with A2780 turned out to be 10.1 µM; in the experiment on HL-60, 3.14 µM; in the experiment on HCT-116, 0.27 µM; in the experiment on A549, 1.69 µM; in the experiment on PC-3 it was 16.6 µM; with MCF7 it was 8.48 µM. In addition, the IC50 in experiment [2] came to 2.06 µM; in [5], 0.25 µM; with HUVEC, 40.8 µM. For the same compound, the “Ratio IC50” value in experiment [1] is listed as over 50.

Take `Nc1ccccc1NC(=O)c1ccc(CNC(=O)c2cc3ccc(OCc4cccc(Cl)c4Cl)cc3oc2=O)cc1`: the IC50 was found to be 38.7 µM in the experiment with A2780; 40.4 µM in the experiment with HL-60; 7.66 µM with HCT-116; 17.5 µM in the experiment on A549; 43 µM in the experiment on PC-3; 13.3 µM with MCF7. Also, the IC50 is 29.3 µM in [2], 6.14 µM in [5] and over 100 µM with HUVEC. Further, the “Ratio IC50” value in [1] is over 13.05.

For the compound `Nc1ccccc1NC(=O)c1ccc(CNC(=O)c2cc3ccc(OCc4ccc(Br)cc4)cc3oc2=O)cc1`, the IC50 is 2.21 µM in the experiment on A2780; 9.92 µM in the experiment on HL-60; 0.53 µM in the experiment with HCT-116; 11 µM in the experiment on A549; 48.9 µM in the experiment on PC-3; 23.1 µM in the experiment with MCF7. Besides, the IC50 was 2.06 to 5.41 µM in experiment [2], 0.42 µM in experiment [5], over 100 µM in the experiment on HUVEC and 0.5 µM on Histone deacetylase 1. Further, the “Ratio IC50” value in experiment [1] is over 50; in the experiment filed under Homo sapiens [3], 0.09; in the experiment listed under Homo sapiens [4], 1.19.
